Rows were chosen to be rich in hits. Some 3.8% of all compounds tested hit in one or more screens of this group.
Hep lipid drop = hepatic lipid droplet formation modulation. AML12 mouse hepatocytes, oleate lipid droplets, BODIPY imaging. inhibition, % at 6.5 µM. 240,000 compounds, 0.4% hits;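 active means lipid droplet intensity inhibited by at least 50%, with more than 500 cells counted; inconclusive means wells with under 300 cells, treated as cytotoxic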
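Test system: AML12 mouse liver cells; schedule: overnight exposure; technique: high-content imaging of BODIPY-stained droplets and DAPI nuclei; read-out: % inhibition of corrected integrated BODIPY droplet signal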
HSF1 inhib = HSF1 inhibition | NIH3T3-HGL HSE-luciferase, MG132-induced, luminescence 8 h; hits give low values | activity change, negative = inhibition, % at 7.5 µM (by protocol) | 300,000 compounds, 0.77% hits;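 active means more than half of replicate wells show activity change below -50%, luminescence cut by over half; inconclusive means some wells, but at most half, below -50%; inactive means no replicate well below -50%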;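 further: luciferase reports HSF-1 transcriptional activity via heat shock element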
NS3 helicase inh = blocks Hepatitis C virus NS3 helicase unwinding | NS3 helicase DNA unwinding, Cy5 molecular beacon fluorescence | inhibition, % at 10.9 µM | 290,000 compounds, 0.56% hits | AID 1800;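 active means inhibition above the mean of all tested compounds plus 3 SD, set per campaign, cut at about 35% in these data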
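System: HCV NS3 helicase fragment; control set: DMSO and thioflavine S; technique: Cy5 fluorescence at 0 and 60 min, beacon hairpin quenching; reagent: beacon DNA duplex substrate plus ATP; replicates: singlicate; schedule: 1 h reaction at 25 °C, ATP-initiated; medium: MOPS buffer pH 6.5 with MgCl2, DTT, Tween20, BSA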
HSP90 refold inh = blocks HSP90-mediated luciferase refolding in reticulocyte lysate; Rabbit reticulocyte lysate, luciferase refolding luminescence, 3 h; inhibition, % at 5.6 µM; 290,000 compounds, 0.91% hits;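 active means inhibition above the screen-wide mean plus 3 SD, computed separately per campaign, cut at about 16% in these data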;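 further: inhibitors lower the luminescence because luciferase stays unfolded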
HSF1 activator = increases HSF-1 driven luciferase reporter signal. NIH3T3-HGL HSF-1 luciferase reporter, MG132, 8 h; 100% = twice DMSO control signal. activation, % at 9 µM. 300,000 compounds, 1.7% hits;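 active means mean replicate activation of at least 50% with a set share of replicates each reaching 50%; inconclusive means only one of those two conditions met; inactive means mean below 50% and too few replicates reaching it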
HSP90 inh confirm = HSP90 inhibition, confirmation assay; rabbit reticulocyte lysate, luciferase refolding luminescence, 3 h; 2,300 compounds, 64% hits; shares compounds with HSP90 refold inh; inhibition, % at 5.9 µM; in the data active means inhibition above about 18%
luciferase ctr = firefly luciferase inhibition, HSP90 counter-screen | shares compounds with HSP90 refold inh | purified native firefly luciferase, luminescence | inhibition, % at 5.9 µM | 2,300 compounds, 48% hits | AID 1847;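 active means inhibition above the mean inhibition of all tested sample wells plus 3 SD, cut at about 10% in these data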
Target sequence (P08659 whole entry, looked up): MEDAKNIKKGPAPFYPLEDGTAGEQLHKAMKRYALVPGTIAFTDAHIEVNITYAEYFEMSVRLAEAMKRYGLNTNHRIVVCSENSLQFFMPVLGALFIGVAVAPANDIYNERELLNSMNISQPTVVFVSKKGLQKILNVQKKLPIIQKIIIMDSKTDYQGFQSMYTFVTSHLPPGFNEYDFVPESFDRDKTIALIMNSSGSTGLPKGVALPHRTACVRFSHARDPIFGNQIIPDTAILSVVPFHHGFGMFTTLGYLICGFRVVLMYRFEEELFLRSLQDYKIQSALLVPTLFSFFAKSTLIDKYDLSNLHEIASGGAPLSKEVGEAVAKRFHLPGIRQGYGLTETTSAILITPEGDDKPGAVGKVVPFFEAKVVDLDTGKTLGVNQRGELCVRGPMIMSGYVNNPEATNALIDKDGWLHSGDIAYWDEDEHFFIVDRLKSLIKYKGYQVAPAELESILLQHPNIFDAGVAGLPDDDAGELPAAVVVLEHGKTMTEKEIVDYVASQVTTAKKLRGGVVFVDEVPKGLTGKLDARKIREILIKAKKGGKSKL
Each line names hits and unclear results; the compound was inactive in the other large screens (follow-up assays come after a bar, where shown).

Cc1cc(Br)ccc1NC(=O)C1CCN(C(=O)c2ccco2)CC1	HSP90 refold inh 75 | HSP90 inh confirm inactive | luciferase ctr inactive
COc1ccc(C)cc1NC(=O)CSc1nnc2ccc(-c3cccnc3)nn12	none (no result: Hep lipid drop, NS3 helicase inh, HSP90 refold inh)
CCN(CC)S(=O)(=O)c1cccc(C(=O)N/N=C/c2ccc([N+](=O)[O-])o2)c1	none
CCC(=O)Nc1ccc2oc(-c3cccc(C)c3)nc2c1	HSP90 refold inh 24 (no result: HSF1 inhib, HSF1 activator) | HSP90 inh confirm 40 | luciferase ctr 35
C=CCOc1ccnc(-c2ccccc2)n1	none
O=C(c1cccc(-c2ccccc2F)c1)N1CC[C@@H](N2CCC(O)CC2)[C@H](O)C1	HSP90 refold inh 84.4 | HSP90 inh confirm inactive | luciferase ctr inactive
Cc1ccc(C(=O)Nc2cc3ccccc3oc2=O)cc1	HSF1 inhib -72.0, HSP90 refold inh 49.7 | HSP90 inh confirm 97.8 | luciferase ctr 92.1
CCN1CCCc2cc(CN(CCN3CCOCC3)C(=S)Nc3cccc(Cl)c3)ccc21	none
COc1cc(C(=O)Nc2ccc(N3CCN(C(=O)c4ccc(C)cc4)CC3)cc2)cc(OC)c1OC	none
CCN1CCN(/C=N/c2nc3c(s2)CCCC3)CC1	HSF1 inhib -55, HSP90 refold inh 65 (no result: Hep lipid drop) | HSP90 inh confirm 72 | luciferase ctr 42
Cc1ccc(C(=O)Nc2ccc(N3CCN(C)CC3)cc2)cc1C	HSF1 inhib -51.4, HSP90 refold inh 21.8 | HSP90 inh confirm 29.4 | luciferase ctr 22.7
COc1ccccc1C(=O)N(CCC1CCCN1C)c1nc2ccccc2s1 (centres undefined)	HSF1 inhib -72, HSP90 refold inh 67 | HSP90 inh confirm 70 | luciferase ctr 69
CCc1nnc(NS(=O)(=O)c2ccc(NC(=S)NC(=O)c3ccc(OC)c(OC)c3)cc2)s1	none
CC(C)c1ccc(/C=C2\SC(N3CCCC3)=NC2=O)cc1	HSP90 refold inh 19.3 (no result: Hep lipid drop) | HSP90 inh confirm inactive | luciferase ctr inactive
CC1(C)Cc2ccccc2C(/C(C#N)=N/O)=N1	none
O=C(NCC1CCCO1)c1cccc(Oc2ccc([N+](=O)[O-])cc2)c1 (centres undefined)	none
CCCCn1c(NC(C)=O)c(C#N)c2nc3ccccc3nc21	HSP90 refold inh 24 (no result: Hep lipid drop) | HSP90 inh confirm inactive | luciferase ctr inactive
Cc1cc(NC(=O)c2ccc3c(c2)OCCO3)no1	HSP90 refold inh 27 | HSP90 inh confirm 58 | luciferase ctr 49
N#CC1=C2C=CC=CN2CC1=O	HSP90 refold inh 20.1 (no result: Hep lipid drop) | HSP90 inh confirm inactive | luciferase ctr inactive
O=C(COC(=O)/C=C/c1ccco1)NCc1ccccc1Cl	none
CC1(C)CC2CC(C)(CN2C(=S)Nc2ccccc2F)C1 (centres undefined)	none
Cc1ccc(OCC(=O)Nc2ccc(NC(=O)c3ccccc3)c(C)c2)cc1	none (no result: HSF1 inhib, HSF1 activator)
c1c2c(cc3sc(N4CCOCC4)nc13)OCCO2	HSP90 refold inh 62 | HSP90 inh confirm 85 | luciferase ctr 78
CC(=O)N(C)c1ccc(N=Nc2c(C)[nH]n(-c3ccccc3)c2=O)cc1	none
CN(C)c1ccc(/C=C2\SC(N3CCCCC3)=NC2=O)cc1	HSF1 inhib inconclusive, HSP90 refold inh 45.1 | HSP90 inh confirm 55.0 | luciferase ctr 59.8
CCN(CC)S(=O)(=O)c1ccc(C)c(NC(=S)NC2CCCCC2)c1	none
Cc1cccc(CCN(C(=O)Cc2cccs2)C(C(=O)NC2CCCCC2)c2cccnc2)c1 (centres undefined)	HSP90 refold inh 25 (no result: Hep lipid drop) | HSP90 inh confirm inactive | luciferase ctr inactive
CCCc1nn(C)c(C(=O)Nc2cccc(Cl)c2)c1Cl	HSP90 refold inh 26 (no result: HSF1 inhib, HSF1 activator) | HSP90 inh confirm 35 | luciferase ctr 36
COc1ccccc1C(=O)COC(=O)c1ccc(-n2cnnn2)cc1	none (no result: Hep lipid drop, NS3 helicase inh, HSP90 refold inh)
CCCCc1c(O)nc(SCC(=O)NCC2CCCO2)[nH]c1=O (centres undefined)	none (no result: Hep lipid drop)
Cc1ccc(C(=O)O/N=C(\N)c2ccccn2)c(C)c1	HSF1 inhib -89, HSP90 refold inh 92 | HSP90 inh confirm 97 | luciferase ctr 94
COC(=O)c1ccc(COc2ccc3c(C)c(C)c(=O)oc3c2)o1	HSP90 refold inh 18.5 (no result: Hep lipid drop) | HSP90 inh confirm 76.4 | luciferase ctr inactive
Oc1c(C=NCc2ccncc2)sc2ccccc12	HSP90 refold inh 21 | HSP90 inh confirm inactive | luciferase ctr inactive
COCCn1c(C)cc(C(=O)CSc2nnc(C)s2)c1C	HSF1 inhib -56, HSP90 refold inh 48 | HSP90 inh confirm 80 | luciferase ctr 72
Cc1ccccc1C(=O)O/N=C(\N)c1ccccc1	HSP90 refold inh 24 | HSP90 inh confirm 49 | luciferase ctr 77
Cc1cc(C)n(C(=O)c2c([N+](=O)[O-])cnn2C)n1	HSP90 refold inh 72.0 | HSP90 inh confirm inactive | luciferase ctr inactive
CCc1cc(C(=O)c2ccccc2)c(N)s1	HSP90 refold inh 20.6 | HSP90 inh confirm inactive | luciferase ctr inactive
CC1(C)CC(=O)C(C=Nc2ccncc2)=C(O)C1	none (no result: Hep lipid drop)
O=C1CN(C(=O)CNCc2ccc(Cl)cc2)c2ccccc2N1	HSP90 refold inh 25 | HSP90 inh confirm inactive | luciferase ctr inactive
C(=N\Nc1ccc2ccccc2n1)/c1ccc2c(c1)OCCO2	HSF1 inhib -80.4, HSP90 refold inh 67.7 | HSP90 inh confirm 92.9 | luciferase ctr 91.5
CC(C)C(=O)N/N=C/c1ccc(OCc2ccccc2)cc1	none (no result: Hep lipid drop)
Cc1ccc(-c2csc(Nc3ccccn3)n2)cc1	HSP90 refold inh 19 | HSP90 inh confirm 26 | luciferase ctr 17
CCc1ccc2c(c1)C(c1ccncc1)=NNC(c1ccccc1)=N2	none
O=C(NCCc1ccccc1)C1CCCN(C(=O)Nc2ccc(F)cc2)C1 (centres undefined)	none
Fc1ccccc1CSc1nc2ncc(Br)cc2[nH]1	none
O=C(O)c1ccc(CSc2nnnn2-c2ccc(F)cc2)cc1	none
CCN(c1ccc(OC)cc1)S(=O)(=O)c1nnc(NC(=O)CC(C)C)s1	none
CCc1nc2ccc(C(=O)O)cc2nc1CC	HSF1 inhib -69, HSP90 refold inh 75 | HSP90 inh confirm 63 | luciferase ctr 51
N#Cc1cc2ccccc2nc1N	HSP90 refold inh 20.0 | HSP90 inh confirm inactive | luciferase ctr inactive
CCOC(=O)c1cn2nc(SCc3ccccc3)nc2nc1C	none
CC(C)C(=O)Nc1ccc(-c2nc3cccnc3o2)cc1	HSP90 refold inh 26 | HSP90 inh confirm 30 | luciferase ctr inactive
O=c1c(Cl)c(N2CCCCC2)cnn1-c1nc2ccccc2[nH]1	HSP90 refold inh 65 (no result: Hep lipid drop) | HSP90 inh confirm 86 | luciferase ctr 80
Cc1noc(/C=C/N(C)C)c1S(=O)(=O)N(C)Cc1ccc(F)cc1	none
O=C1c2ccccc2S(=O)(=O)N1Cc1nc2ccccc2s1	HSP90 refold inh 37 (no result: Hep lipid drop) | HSP90 inh confirm 21 | luciferase ctr inactive
Cc1cc(C)[n+](-c2ccc(C(C)C)cc2)c2[nH]c(=O)[nH]c(=O)c12	none
COc1cc(OC)cc(N2C(=O)CSCC2=O)c1	none

Source: PubChem
